TRPC6 activator – mouse TRPC6 channel activators, primary screen, cell-based, HEK293, membrane potential dye | Short transient receptor potential channel 6 (Mus musculus), Q61143 | HEK293-TRPC6 membrane potential dye fluorescence; stronger effect = higher value | B-score at 10 µM | 310,000 compounds, 0.13% hits;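 active means B-score of the integrated fluorescence ratio above library mean plus 3 SD, and starting fluorescence ratio within library mean plus 5 SD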;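 further: higher score means more depolarization so channel activation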
Target sequence (Q61143 whole entry, looked up): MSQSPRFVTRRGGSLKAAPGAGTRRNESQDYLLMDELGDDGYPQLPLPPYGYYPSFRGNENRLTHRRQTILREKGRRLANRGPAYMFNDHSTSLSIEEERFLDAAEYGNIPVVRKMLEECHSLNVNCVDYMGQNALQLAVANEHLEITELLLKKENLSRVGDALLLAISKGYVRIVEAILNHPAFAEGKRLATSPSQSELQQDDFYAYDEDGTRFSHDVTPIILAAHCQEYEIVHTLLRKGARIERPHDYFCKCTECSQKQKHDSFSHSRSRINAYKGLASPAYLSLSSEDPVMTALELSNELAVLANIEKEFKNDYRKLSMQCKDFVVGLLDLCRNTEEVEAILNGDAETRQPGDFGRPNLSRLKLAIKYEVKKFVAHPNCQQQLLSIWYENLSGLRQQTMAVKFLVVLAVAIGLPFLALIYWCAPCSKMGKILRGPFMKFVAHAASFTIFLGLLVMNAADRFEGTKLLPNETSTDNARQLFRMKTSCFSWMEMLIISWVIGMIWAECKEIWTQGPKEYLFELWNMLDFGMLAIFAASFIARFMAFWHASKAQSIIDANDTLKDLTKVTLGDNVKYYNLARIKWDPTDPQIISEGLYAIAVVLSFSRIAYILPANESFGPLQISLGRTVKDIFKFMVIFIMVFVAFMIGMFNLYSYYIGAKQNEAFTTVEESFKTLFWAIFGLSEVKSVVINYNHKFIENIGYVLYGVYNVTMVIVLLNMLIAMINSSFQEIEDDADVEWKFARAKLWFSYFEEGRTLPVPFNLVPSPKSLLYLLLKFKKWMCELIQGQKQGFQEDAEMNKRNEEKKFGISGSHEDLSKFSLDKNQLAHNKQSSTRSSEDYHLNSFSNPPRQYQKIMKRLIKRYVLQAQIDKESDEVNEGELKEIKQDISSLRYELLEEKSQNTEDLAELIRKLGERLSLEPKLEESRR
TRPC4 act – activators of mouse TRPC4 channel, primary screen, Fluo4 calcium, HEK293 TRPC4beta/mu-opioid cells. Fluo4 calcium fluorescence; stronger effect = higher value. B-score at 10 µM. 310,000 compounds, 0.49% hits. Short transient receptor potential channel 4 (Mus musculus), Q9QUQ5;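 active means B-score above 5 SD of library B-scores, and initial fluorescence ratio not above library mean plus 5 SD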;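 further: positive B-score marks a calcium rise read as TRPC4 activation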
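Assay system: HEK293 stable line with TRPC4beta plus mu-opioid receptor. Times: dye 45 min RT, read 110 s. Measured by: kinetic Fluo4 calcium fluorescence. Measure: B score of integrated ratio. Controls: assay buffer as low control, maximal DAMGO as high control.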
TRPC6 inhibitor – mouse TRPC6 channel inhibitors, primary screen, cell-based, HEK293, membrane potential dye; Short transient receptor potential channel 6 (Mus musculus), Q61143; ACh-evoked depolarization; stronger effect = lower value; B-score at 10 µM; 310,000 compounds, 1.1% hits; AID 2553, 2010;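 active means B-score under library mean minus 3 SD, initial fluorescence not abnormally high, positive integrated signal ratio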;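 further: B-score derived from integrated fluorescence ratio over the kinetic read; more negative B-score means stronger inhibition of depolarization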
TRPC4 potent – positive allosteric modulators of TRPC4, primary screen, cell-based, mouse TRPC4beta, HEK293 mu-opioid, Fluo-4 calcium; Short transient receptor potential channel 4 (Mus musculus), Q9QUQ5; DAMGO EC20, Fluo-4 Ca2+ flux; stronger effect = higher value; B-score at 10 µM; 310,000 compounds, 0.42% hits; AID 2227, 2009;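 active means B-score of calcium response area above 5 SD of library B-scores, with initial fluorescence ratio within 5 SD of library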
TRPC4 block – inhibitors of mouse TRPC4 channel, primary screen, Fluo4 calcium, HEK293 TRPC4beta/mu-opioid cells | 300,000 compounds, 0.39% hits | Short transient receptor potential channel 4 (Mus musculus), Q9QUQ5 | B-score at 10 µM | DAMGO-evoked Fluo4 calcium flux; stronger effect = lower value;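 active means B-score over 3 SD under the library average, no early fluorescence shift, positive overall ratio signal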
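System: stable TRPC4beta/mu-opioid receptor HEK293 cells; Dosing: single-point compound dosing; Measured by: Fluo4 Ca2+ flux fluorescence; Read-out basis: per-well B score of integrated baseline-normalized Fluo4 ratio.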
TRPC4 spec 2 – second check of whether TRPC6 inhibitors also affect mouse TRPC4. shares compounds with TRPC6 inhibitor. AID 2776. HEK293 TRPC4/MOR, membrane potential dye fluorescence; channel activated by saturating DAMGO dose. 920 compounds, 42% hits. inhibition, % at 10 µM;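 active means compounds whose fluorescence signal differed from control wells by over 3 SD, either direction, in both duplicate plates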
TRPC4 spec – mouse TRPC4 modulation by TRPC6 hits, confirmation, selectivity assay for TRPC6 inhibitor project, cell-based, HEK293 TRPC4/mu-opioid, membrane potential dye; activity change, negative = inhibition, % at 10 µM; 920 compounds, 61% hits; shares compounds with TRPC6 inhibitor; membrane potential fluorescence;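 active means rise or fall in signal beyond 3 SD of buffer-only wells in both replicate plates, either sign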;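 further: integrated kinetic ratio of fluorescence range over baseline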
HEK293 MPD ctr 2-1 – nonspecific membrane potential effects, parental HEK293, confirmation, counter-screen for TRPC6 inhibitor project, cell-based, second counter screen. shares compounds with TRPC6 inhibitor. parental HEK293 membrane potential dye fluorescence; maximal acetylcholine challenge after compound addition. signal change vs control, % at 10 µM. 920 compounds, 31% hits;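 active means membrane potential signal moving either way by over 3 SD of the maximum-effect control, in both duplicate plates, meaning non-specific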
HEK293 MPD ctr-1 – membrane potential modulation in parental HEK293, confirmation, counter-screen for TRPC6 inhibitor project, cell-based. shares compounds with TRPC6 inhibitor. parental HEK293 membrane potential dye fluorescence. membrane potential signal change, % at 10 µM. 920 compounds, 60% hits. AID 2780, 2010;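 active means membrane potential signal shifting up or down by more than 3 SD of buffer-only wells, on both duplicate plates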
HEK293 MPD ctr-2 – parental HEK293 membrane potential modulation, confirmation, counter-screen for TRPC6 modulator project, cell-based. shares compounds with TRPC6 inhibitor. membrane potential dye fluorescence. membrane potential signal change, % at 10 µM. 2,400 compounds, 51% hits;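 active means membrane potential signal moves up or down beyond 5 SD from buffer-only wells, on both duplicate plates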
HEK293 MPD ctr 2-2 – parental HEK293 nonspecific activity of TRPC6 modulators, second screen. shares compounds with TRPC6 inhibitor. membrane potential dye fluorescence; after compound, maximal acetylcholine stimulation. inhibition, % at 10 µM. 2,400 compounds, 14% hits. AID 488926;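 active means membrane potential signal drops by more than 5 SD from the mean control signal, in both duplicate plates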
TRPC4 ctr mod – TRPC4 modulation by TRPC6 hit compounds, confirmation, selectivity assay for TRPC6 modulator project, cell-based, HEK293 TRPC4/mu-opioid, membrane potential dye, mouse; shares compounds with TRPC6 inhibitor; membrane potential fluorescence; percent change from control (negative = decrease, positive = increase), % at 10 µM; 2,400 compounds, 69% hits; AID 488927, 2010;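 active means membrane potential signal moved up or down beyond 5 SD of buffer control wells, in both duplicate plates, actives on both sides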
TRPC4/MOR inh 2 – second check of whether TRPC6 modulators also affect mouse TRPC4 | HEK293 TRPC4/mu-opioid, membrane potential dye fluorescence; stimulated with maximal-effect DAMGO | 2,400 compounds, 55% hits | inhibition, % at 10 µM | shares compounds with TRPC6 inhibitor;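 active means drop in membrane potential signal beyond 5 SD of the control wells in both duplicate plates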;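 further: TRPC4 counter screen for TRPC6 hits run under conditions tuned for TRPC6 not TRPC4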
TRPC6 inh conf – mouse TRPC6 channel inhibitors, confirmation, HEK293 cells, membrane potential dye, duplicate. inhibition, % at 10 µM. shares compounds with TRPC6 inhibitor. 3,300 compounds, 43% hits. ACh-evoked depolarization;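 active means fluorescence ratio falls more than 5 SD below the full-stimulation control mean, in both duplicate runs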;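 further: integrated fluorescence ratio of peak minus minimum over baseline after agonist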
TRPC6 act confirm – mouse TRPC6 channel activators, confirmation, HEK293 cells, membrane potential dye, duplicate; shares compounds with TRPC6 inhibitor; HEK293-TRPC6 membrane potential dye fluorescence, FDSS; activation, % at 10 µM; 2,800 compounds, 11% hits; AID 488961, 2010;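 active means ratio signal rise beyond 5 SD above unstimulated control wells' mean, seen in both duplicate runs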
Each line names hits and unclear results; the compound was inactive in the other large screens (follow-up assays come after a bar, where shown). Sampled rows, rich in hits. Any-hit rate of the full collection: about 2.3%.

COc1ccc(NC(=S)N2CCCC(c3nc4ccc(C)cc4[nH]3)C2)cc1 (stereo not given)	TRPC6 inhibitor -6.54 | HEK293 MPD ctr-2 inactive | HEK293 MPD ctr 2-2 inactive | TRPC4 ctr mod inactive | TRPC4/MOR inh 2 inactive | TRPC6 inh conf inactive | TRPC6 act confirm inactive
COc1ccc(S(=O)(=O)N2CCCCCC2)cc1Br	TRPC6 inhibitor -6.4 | HEK293 MPD ctr-2 inactive | HEK293 MPD ctr 2-2 inactive | TRPC4 ctr mod 9.0% | TRPC4/MOR inh 2 inactive | TRPC6 inh conf 46% | TRPC6 act confirm inactive
O=C(Nc1cc2c3c(c1)C1CCCC1CN3CC1CCCC21)c1ccccc1 (stereo not given)	TRPC6 inhibitor -5.9 | HEK293 MPD ctr-2 -70% | HEK293 MPD ctr 2-2 inactive | TRPC4 ctr mod -16% | TRPC4/MOR inh 2 inactive | TRPC6 inh conf inactive | TRPC6 act confirm inactive
Cc1oc(-c2ccc(Cl)cc2)nc1CN1CCCC(C(=O)NCc2ccccn2)C1 (stereo not given)	TRPC6 activator 16, TRPC6 inhibitor -5.8 | HEK293 MPD ctr-2 160% | HEK293 MPD ctr 2-2 inactive | TRPC4 ctr mod 18% | TRPC4/MOR inh 2 72% | TRPC6 inh conf 64% | TRPC6 act confirm 144%
Cc1cccc(NCC(=O)N/N=C\c2c[nH]c3ccccc23)c1	TRPC6 inhibitor -5.77 | HEK293 MPD ctr-2 -63.0% | HEK293 MPD ctr 2-2 inactive | TRPC4 ctr mod -20.0% | TRPC4/MOR inh 2 39.5% | TRPC6 inh conf 38.5% | TRPC6 act confirm inactive
O=S(=O)(NC1CCSc2ccccc21)c1ccc(Cl)nc1 (stereo not given)	TRPC6 inhibitor -6.16 | HEK293 MPD ctr-2 inactive | HEK293 MPD ctr 2-2 inactive | TRPC4 ctr mod inactive | TRPC4/MOR inh 2 inactive | TRPC6 inh conf inactive | TRPC6 act confirm inactive
CCCCOC(=O)c1ccc(NC(=O)COC(=O)C2CSC3(C)CCC(=O)N23)cc1 (stereo not given)	TRPC6 inhibitor -5.68 | HEK293 MPD ctr-2 inactive | HEK293 MPD ctr 2-2 inactive | TRPC4 ctr mod inactive | TRPC4/MOR inh 2 inactive | TRPC6 inh conf 75.0%
CCCCN1C(=O)/C(=C/C=C2\Oc3ccccc3N2CC)SC1=S	TRPC6 activator 34.8 | HEK293 MPD ctr-2 338.5% | HEK293 MPD ctr 2-2 inactive | TRPC4 ctr mod 99.0% | TRPC4/MOR inh 2 inactive | TRPC6 inh conf inactive | TRPC6 act confirm inactive
Cc1[nH]c2ccccc2c(=O)c1CN1CCCCCC1	none
COc1cc(OC)c(C2N(c3ccc(Cl)c(Cl)c3)C(=O)C3CCCN32)cc1OC (stereo not given)	none
N#CC(c1cccc(Cl)c1)c1ccc2c(C(F)(F)F)cc(C(F)(F)F)nc2n1 (stereo not given)	TRPC6 inhibitor -10 | TRPC4 spec 2 inactive | TRPC4 spec 0.8% | HEK293 MPD ctr 2-1 inactive | HEK293 MPD ctr-1 0.4% | TRPC6 inh conf 75% | TRPC6 act confirm inactive
CN1CCc2c(sc3c2c(=O)n(-c2ccc(Cl)cc2)c2nncn32)C1	TRPC6 inhibitor -5.1 | HEK293 MPD ctr-2 -106% | HEK293 MPD ctr 2-2 inactive | TRPC4 ctr mod -21% | TRPC4/MOR inh 2 inactive | TRPC6 inh conf inactive | TRPC6 act confirm inactive
O=[N+]([O-])c1ccc2c3n([n+]([O-])c2c1)CCN=C3c1ccc(Cl)cc1	none
COc1ccc(S(=O)(=O)N2CCCCCC2)cc1NC(=O)Cc1cc(OC)c(OC)c(OC)c1	none
COc1ccccc1C1CCN(Cc2ccc(Cl)c(Cl)c2)CC1	none
CCCCN(CC)CCNC(=O)c1cc2c(=O)[nH]c3ccc(C)cc3c2s1	TRPC6 inhibitor -6.3 | HEK293 MPD ctr-2 186% | HEK293 MPD ctr 2-2 inactive | TRPC4 ctr mod 35% | TRPC4/MOR inh 2 inactive | TRPC6 inh conf 60%
COCCCn1c(=NC(C)=O)c(C#N)cc2c(=O)n3cccc(C)c3nc21	TRPC6 inhibitor -6 | HEK293 MPD ctr-2 -140% | HEK293 MPD ctr 2-2 inactive | TRPC4 ctr mod -42% | TRPC4/MOR inh 2 28% | TRPC6 inh conf inactive | TRPC6 act confirm inactive
CC(C)(C)NCC(O)(c1ccc(Cl)cc1)c1ccc(Cl)cc1	none
CC(NC(=O)Cc1ccccc1)c1cc2c(cc1Br)OCCCO2 (stereo not given)	none
Cc1c(C(=O)N2CCN(CCc3ccccn3)CC2)oc2ccc(F)cc12	none

Bioassay records: PubChem, Johns Hopkins Ion Channel Center
